Experimental data taken from PubChem BioAssay AID463145 (The Scripps Research Institute Molecular Screening Center, 2010).
Calls of active or inactive are those of the source.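 Rule for the calls: active = FXR activation with a fold change above 2; inactive = the rest.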

Molecular target: Bile acid receptor (Homo sapiens) (UniProt Q96RI1)
Experiment: activation of FXR ligand-binding domain – cell-based, luciferase luminescence, assay provider, powder samples, selectivity assay for RORA inverse agonist project, late-stage follow-up (AID 463145)
Settings: HEK293T GAL4-FXR LBD luciferase reporter, 18-24 h; at 10 µM; hits give high values
How it was run: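 Assay system: HEK293T GAL4-FXR LBD luciferase reporter cells; Times: 20 h compound treatment; Technique: luciferase luminescence.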

Bile acid receptor (Homo sapiens), sequence (Q96RI1 whole entry, looked up, the tested form may be a part): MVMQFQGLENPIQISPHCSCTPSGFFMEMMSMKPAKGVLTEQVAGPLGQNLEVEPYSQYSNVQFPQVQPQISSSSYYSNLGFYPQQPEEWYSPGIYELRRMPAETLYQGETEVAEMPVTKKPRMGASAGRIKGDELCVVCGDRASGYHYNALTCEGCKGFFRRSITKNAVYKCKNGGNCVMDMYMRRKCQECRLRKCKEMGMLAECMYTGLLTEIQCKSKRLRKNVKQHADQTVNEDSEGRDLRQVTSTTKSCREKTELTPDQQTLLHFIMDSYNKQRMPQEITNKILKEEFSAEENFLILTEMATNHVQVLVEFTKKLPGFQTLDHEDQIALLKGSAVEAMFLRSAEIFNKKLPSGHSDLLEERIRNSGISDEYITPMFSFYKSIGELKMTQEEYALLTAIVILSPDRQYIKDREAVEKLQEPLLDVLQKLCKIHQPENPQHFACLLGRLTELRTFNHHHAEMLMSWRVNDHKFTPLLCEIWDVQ

`O=C(Nc1ccc(C(O)(C(F)(F)F)C(F)(F)F)cc1)c1ccc(F)cc1F` was tested, and the fold change was 1.52 (inactive).

In the case of `O=C(Nc1ccc(C(O)(C(F)(F)F)C(F)(F)F)cc1)c1c(F)cccc1F`, the fold change is reported as 1.06 (inactive).

In the case of `O=C(Nc1ccc(C(O)(C(F)(F)F)C(F)(F)F)cc1)c1ccc(Cl)cc1`, the fold change is reported as 1.14 (inactive).

`O=C(Nc1ccc(C(O)(C(F)(F)F)C(F)(F)F)cc1)c1ccc(F)cc1Cl` was tested, and the fold change was 1.07 (inactive).

For `O=S(=O)(Nc1ccc(C(O)(C(F)(F)F)C(F)(F)F)cc1)c1cccs1`, the fold change was 1.21 (inactive).

In the case of `O=C(Nc1ccc(C(O)(C(F)(F)F)C(F)(F)F)cc1)c1ccccc1C(F)(F)F`, the fold change is reported as 0.846 (inactive).
